This sample holds only a part of the variants without activity.
B1: tRNA (parent)
chain: GUUCCGUUGGCGUAAUGGUAACGCGUCUCCCUCCUAAGGAGAAGACUGCGGGUUCGAGUCCCGUACGGAACG

Variants of: B1
Assay: yeast fitness relative to wild type (ratio to wild type); higher = fitter; tRNA-Arg(CCU), competitive growth, 37 C, YPD
Outline: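 Gene amplicons from the start population and from each of six end populations were read by 100-nucleotide paired-end sequencing. Those end populations came from pooled Saccharomyces cerevisiae strains carrying tRNA-Arg(CCU) gene variants at the native locus, competed in YPD at 37°C for 24 hours. Fitness relative to wild type was worked out from changes in genotype frequencies. Genotypes needed ≥ 100 starting reads, and estimates < 0.5 were set to 0.5.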

Row | Variant | yeast fitness
1 | GUUCCGUUGGCGUAAUGGUAACGCGUCUCCAUCCUAAGGAGAAGACUGCGGGUUCGAGUCCCGUACGGAACG [C31A] | 0.848
2 | GUUCCGUUGGCGUAAUGGUAACGCGUCUCUCUCCUAAGGACAAGACUGCGGGUUCGAGUCCCGUACGGAUCG [C30U G41C A70U] | 0.567
3 | GUUCCGUUGGCGUAAUGGUAACGCGUCUCUCUCCUAAGAAGAAGACUGCGGGUUCGAGUCGGGUACGGAACG [C30U G39A C61G C62G] | ≤ 0.5
4 | GUUCCGUUGGCGUAAUGGUAACGCGUCUCUCUCCUAAGGAGAAGACUGCGCGUUCGAAUCCCGUACGGAACG [C30U G51C G58A] | ≤ 0.5
5 | GUUCCGUUGGCGUAAUGGUAACGCGUCUCCAUCCUAGGGAGAAGACUGUGGGUUUGGGUCCCGUACGGAACG [C31A A37G C49U C55U A57G] | ≤ 0.5
6 | GUUCCGUUGGCGUAAUGGUAACGCGUCUCUCUCCUAAGGAGAAGACAGCGGGUUCGAGAUCGGUAUGGAACG [C30U U47A U59A C60U C62G C66U] | ≤ 0.5
7 | GUUCCGUUGGCGUAAUGGUAACGCGUCUCUCUCCCAAGGAGAAGACUGCGUGUUCGAGUCUCGUACGGAACG [C30U U35C G51U C61U] | ≤ 0.5
8 | GUUCCGUUGGCGUAAUGGUAACGCGUCUCUCUCCUAAGGAGAAGACUGCGGGUUCGAAUCGCGUACGGAACG [C30U G58A C61G] | ≤ 0.5
9 | GUUCCGUUGGCGUAAUGGUAACGCGUCUCUCUCCUAAGGAGAAGACUGCCGGUUCGAGUCCCGUACGGAGCG [C30U G50C A70G] | ≤ 0.5
10 | GUUCCGUUGGCGUAAUGGUAACGCGUCUCUCUCCUAAGGAGAAAACUGCGGGUUCGAGUCCCGUUCGGAACG [C30U G44A A65U] | ≤ 0.5
11 | GUUCCGUUGGCGUAAUGGUAACGCGUCUCUCUCCUAAGGAGAAGACUCCGGGUUCGAGUCCCGUACGGAACG [C30U G48C] | 0.872
12 | GUUCCGUUGGCGUAAUGGUAACGCGUCUCUCUCCUAAGGAGAAGACUGCGGGUCCGAGUCCCGUACGGAACG [C30U U54C] | 0.805
13 | GUUCCGUUGGCGUAAUGGUAACGCGUCUCUCUCCAAGCGAGAAGACAGCGGGUUCGAGUCCCGUACGGAACG [C30U U35A A37G G38C U47A] | ≤ 0.5
14 | GUUCCGUUGGCGUAAUGGUAACGCGUCUCUCACCUUUGGAGAAGACUGCGGGUUCGAGUCACGUACGGAACG [C30U U32A A36U A37U C61A] | ≤ 0.5
15 | GUUCCGUUGGCGUAAUGGUAACGCGUCUCUCUCCUAAGGAGAAGACUGCGGGUUCGAGUCCCGUACAGAACG [C30U G67A] | 0.921
16 | GUUCCGUUGGCGUAAUGGUAACGCGUCUCUCUCCUAAGGAGAAGACUGCGGGUUCGAGUCCCGUACCGAACG [C30U G67C] | 0.864
17 | GUUCCGUUGGCGUAAUGGUAACGCGUCUCUCUCCUAAGGAGAAGACUGCGGGUACGAGUCCCGUACGUAACG [C30U U54A G68U] | ≤ 0.5
18 | GUUCCGUUGGCGUAAUGGUAACGCGUCUCUCACCUUUGGAGAAGACUGCGGGUUCGAGUCCUAUACGGAACG [C30U U32A A36U A37U C62U G63A] | ≤ 0.5
19 | GUUCCGUUGGCGUAAUGGUAACGCGUCUCUCCCCUAAGGAGAAGACUGCGGGUUCGAGUCCCGUACGGAACG [C30U U32C] | 0.924

Row | Variant | yeast fitness
20 | GUUCCGUUGGCGUAAUGGUAACGCGUCUCUCUCCUAAGCAGAAGACUGCGGGUUCGAGUCCCGCACGGAACG [C30U G39C U64C] | 0.528
21 | GUUCCGUUGGCGUAAUGGUAACGCGUCUCUCUCCUAAGGAGAAGACUGCAGGUUCGAGUCCCGUACGAAACG [C30U G50A G68A] | ≤ 0.5
22 | GUUCCGUUGGCGUAAUGGUAACGCGUCUCUCGCCUAAGGAGAAGACUGCGGGUUCGAGUCCCGAACGCAACG [C30U U32G U64A G68C] | ≤ 0.5
23 | GUUCCGUUGGCGUAAUGGUAACGCGUCUCUCUCCUAAGGAGAAGACUGCGGGUUCGAGACCCGUACGGAACG [C30U U59A] | 0.828
24 | GUUCCGUUGGCGUAAUGGUAACGCGUCUCUCUCCUAAGGAGAAGACUGCGGGUUCGAGCCCCGUACGGAACG [C30U U59C] | 0.824
25 | GUUCCGUUGGCGUAAUGGUAACGCGUCUCUCUCCCAAGGAGAAGUCUGCGGGUUCGCGUCCCGUACGGAACG [C30U U35C A45U A57C] | 0.534
26 | GUUCCGUUGGCGUAAUGGUAACGCGUCUCUCUCCUAAGGAGAAGACAGCGGGUUCGAGUCCCGUACCAAACG [C30U U47A G67C G68A] | ≤ 0.5
27 | GUUCCGUUGGCGUAAUGGUAACGCGUCUCUCUCCUAACGAGAAGACUGCGGGUUCGAAUCACGUACGGAACG [C30U G38C G58A C61A] | ≤ 0.5
28 | GUUCCGUUGGCGUAAUGGUAACGCGUCUCUCUCCCAAGGAGACGACUGCGGGUUCGAGUCCCGUACUGAACG [C30U U35C A43C G67U] | ≤ 0.5
29 | GUUCCGUUGGCGUAAUGGUAACGCGUCUCUCUCCUAAGGACAAGACUGCGGGUUCGAGUCCCGUACGGUACG [C30U G41C A69U] | ≤ 0.5
30 | GUUCCGUUGGCGUAAUGGUAACGCGUCUCUCUCCAAAGGAGAAGACUGCGGGUUCGAGUCCCGUACGGAACG [C30U U35A] | 0.63
31 | GUUCCGUUGGCGUAAUGGUAACGCGUCUCUCUCCUAAGGAGAAGACUGCGGGUCCGCGUCCCGUACGGAACG [C30U U54C A57C] | ≤ 0.5
32 | GUUCCGUUGGCGUAAUGGUAACGCGUCUCUCUCCUAAGGAGAAGACUGCGGGUUCGAGUCCCAUACGGAACG [C30U G63A] | 0.729
33 | GUUCCGUUGGCGUAAUGGUAACGCGUCUCUCUCCUAAGGAGAAGACUGCGGGUUCGAGUCCCCUACGGAACG [C30U G63C] | 0.757
34 | GUUCCGUUGGCGUAAUGGUAACGCGUCUCUCUCCUAAGGAGAAAACUGCGGGUUCGAGUGCCGUACGGAACG [C30U G44A C60G] | ≤ 0.5
35 | GUUCCGUUGGCGUAAUGGUAACGCGUCUCUCUCCUAAGGAGAAGACUGCGGAUCCGAGUCCCGUACGGAACG [C30U G52A U54C] | ≤ 0.5
36 | GUUCCGUUGGCGUAAUGGUAACGCGUCUCUCUCCUAAGGAGAAGACAGCGGGUUCGGGUCCCGUACCGAACG [C30U U47A A57G G67C] | ≤ 0.5
37 | GUUCCGUUGGCGUAAUGGUAACGCGUCUCUCACCUAAGGAGAAGACUGCGGGUACGAGUCCCGUACGGAACG [C30U U32A U54A] | 0.536
38 | GUUCCGUUGGCGUAAUGGUAACGCGUCUCUCUCCUAAGGAGAAGACUGCGGGUUCGAGUCCCGUACGAAUCG [C30U G68A A70U] | 0.577

Reference: the RNAGym collection of RNA variant scans (doi:10.1126/science.aae0568)
